ChEMBL document CHEMBL3862029, “Discovery of 8-Membered Ring Sulfonamides as Inhibitors of Oncogenic Mutant Isocitrate Dehydrogenase 1” (ACS Med Chem Lett, 2016)
Converted amounts (≈) assume the structure as drawn. The source made the active and inactive calls. No cut-off for these calls is given here.

Key:
[1] = Cytotoxicity against human U937 cells assessed as decrease in intracellular ATP levels at >10 uM measured after 72 hrs by CellTiter-Glo assay; format: toxicity, cell-based; settings: u-937, 72 h
[2] = Cytotoxicity against human U937 cells assessed as decrease in intracellular ATP levels up to 10 uM measured after 72 hrs by CellTiter-Glo assay; format: toxicity, cell-based; settings: u-937, 72 h
[3] = biological target: Isocitrate dehydrogenase [NADP], mitochondrial (Homo sapiens) (UniProt P48735); experiment: Inhibition of human C-terminal FLAG-tagged IDH2-R140Q mutant (1 to 452 residues) expressed in baculovirus infeceted sf9 cells assessed as inhibition of ketoreductase activity preincubated for 10 mins followed by addition of NADPH and alpha-KG as substrate by fluorescence method
[4] = Half life in human liver microsomes at 1 uM by LC-MS/MS analysis; format: ADME
[5] = Cytotoxicity against human HA1EM cells assessed as decrease in intracellular ATP levels at >10 uM measured after 72 hrs by CellTiter-Glo assay; format: toxicity, cell-based
In short: (§1)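 IDH1-R132H-overexpressing HA1E-M cells treated for 72 h. After media harvest, viability assessed by morphology and ATP levels. Values are normalized to DMSO controls, mean ± SD of three independent experiments each run in triplicate.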

[6] = tested on: Isocitrate dehydrogenase [NADP] cytoplasmic (Homo sapiens), O75874 [R132H]; experiment: Inhibition of human C-terminal His8-tagged IDH1-R132H mutant expressed in Escherichia coli Rosetta assessed as inhibition of ketoreductase activity by measuring NADPH consumption preincubated for 10 mins followed by addition of NADPH and alpha-KG as substrate by fluorescence method
Sequence of Isocitrate dehydrogenase [NADP] cytoplasmic (Homo sapiens), O75874 [R132H] (O75874 whole entry R132H): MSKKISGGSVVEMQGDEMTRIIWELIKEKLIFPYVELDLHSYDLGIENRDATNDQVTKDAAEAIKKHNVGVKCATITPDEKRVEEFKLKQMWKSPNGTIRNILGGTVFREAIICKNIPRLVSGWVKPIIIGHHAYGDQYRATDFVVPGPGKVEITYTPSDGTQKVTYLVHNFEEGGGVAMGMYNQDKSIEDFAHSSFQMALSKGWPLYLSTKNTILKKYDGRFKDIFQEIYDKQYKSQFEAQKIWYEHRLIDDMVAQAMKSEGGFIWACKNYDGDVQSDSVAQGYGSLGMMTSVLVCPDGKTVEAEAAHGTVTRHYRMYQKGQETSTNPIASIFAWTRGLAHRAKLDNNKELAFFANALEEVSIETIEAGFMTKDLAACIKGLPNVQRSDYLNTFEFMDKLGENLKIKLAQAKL
In short: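 Purified IDH1-R132H incubated with α-KG and NADPH; direct kinetic read of falling NADPH fluorescence, run in dose. Enzyme concentration kept below that of the screening assays so inhibitor stays far above enzyme. IC50 values are geometric means of at least three independent experiments.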

[7] = Thermodynamic solubility of the compound in PBS at 100 uM and pH 7.4 measured after 18 hrs by UPLC-MS analysis; format: physicochemical; settings: read-out: Therm_solubility
[8] = biological target: Isocitrate dehydrogenase [NADP] cytoplasmic (Homo sapiens, UniProt O75874, R132C); experiment: Inhibition of human C-terminal His8-tagged IDH1-R132C mutant expressed in Escherichia coli Rosetta assessed as inhibition of ketoreductase activity by measuring NADPH consumption preincubated for 10 mins followed by addition of NADPH and alpha-KG as substrate by fluorescence method
Sequence of Isocitrate dehydrogenase [NADP] cytoplasmic (Homo sapiens, UniProt O75874, R132C) (O75874 2-414 R132C limits assumed): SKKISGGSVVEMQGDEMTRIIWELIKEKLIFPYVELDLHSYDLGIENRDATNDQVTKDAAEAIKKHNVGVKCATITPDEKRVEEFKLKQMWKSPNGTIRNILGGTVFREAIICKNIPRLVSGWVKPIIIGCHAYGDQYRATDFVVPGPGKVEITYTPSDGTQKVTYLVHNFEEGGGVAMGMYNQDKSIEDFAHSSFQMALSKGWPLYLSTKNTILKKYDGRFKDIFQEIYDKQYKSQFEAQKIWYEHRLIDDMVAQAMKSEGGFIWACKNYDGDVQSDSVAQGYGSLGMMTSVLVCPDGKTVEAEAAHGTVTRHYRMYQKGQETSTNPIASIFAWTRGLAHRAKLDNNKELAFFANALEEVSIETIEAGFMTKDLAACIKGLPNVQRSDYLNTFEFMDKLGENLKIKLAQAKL

[9] = tested on: Isocitrate dehydrogenase [NADP] cytoplasmic (Homo sapiens), O75874 [R132H]; experiment: Inhibition of human C-terminal His8-tagged IDH1-R132H mutant expressed in Escherichia coli Rosetta cells assessed as inhibition of ketoreductase activity measured as NADPH consumption preincubated for 60 mins followed by addition of NADPH and alpha-KG as substrate measured after 50 mins using Mg2+ as cofactor in presence of tween-20 detergent by resazurin/diaphorase-coupled fluorescence analysis
In short: (§2)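 IDH1-R132H–Mg2+ ketoreductase assay reading NADPH consumption through a diaphorase-coupled fluorescence reaction. Buffer contained 0.01% Tween 20 against aggregation. Primary screen at 15 μM in duplicate, with positives set at ≥60% inhibition in both replicates. Retests were in 8-point dose.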

[10] = Protein binding in human plasma at 5 uM measured after 5 hrs by rapid equilibrium dialysis method; format: ADME, cell-free; settings: read-out: PPB (converted)
[11] = tested on: Isocitrate dehydrogenase [NADP] cytoplasmic (Homo sapiens), O75874 [R132H]; experiment: Competitive inhibition of recombinant human C-terminal His8-tagged IDH1-R132H mutant expressed in Escherichia coli Rosetta cells assessed as inhibition of ketoreductase activity by measuring NADPH consumption preincubated for 10 mins followed by addition of NADPH and alpha-KG as substrate in presence of varying levels of Mg2+ concentration by fluorescence method
[12] = tested on: Isocitrate dehydrogenase [NADP] cytoplasmic (Homo sapiens), O75874 [R132H]; experiment: Competitive inhibition of recombinant human C-terminal His8-tagged IDH1-R132H mutant expressed in Escherichia coli Rosetta cells assessed as inhibition of ketoreductase activity by measuring NADPH consumption preincubated for 10 mins followed by addition of NADPH and varying levels of alpha-KG as substrate in presence of constant Mg2+ concentration by fluorescence method
[13] = tested on: Isocitrate dehydrogenase [NADP] cytoplasmic (Homo sapiens), O75874 [R132H]; experiment: Inhibition of human C-terminal His8-tagged IDH1-R132H mutant expressed in Escherichia coli Rosetta cells assessed as inhibition of ketoreductase activity measured as NADPH consumption preincubated for 60 mins followed by addition of NADPH and alpha-KG as substrate measured after 50 mins using Mg2+ …
[14] = tested on: Isocitrate dehydrogenase [NADP] cytoplasmic (Homo sapiens), O75874 [R132H]; experiment: Inhibition of human C-terminal His8-tagged IDH1-R132H mutant expressed in Escherichia coli Rosetta assessed as inhibition of ketoreductase activity by measuring NADPH consumption preincubated for 20 mins followed by addition of NADPH and alpha-KG as substrate in presence of Mg2+ by spectrophotometric method
In short: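 Orthogonal confirmation assay: IDH1-R132H ketoreductase activity with NADPH detected by absorbance. Positives retested in 8-point dose.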

[15] = tested on: Isocitrate dehydrogenase [NADP] cytoplasmic (Homo sapiens), O75874 [R132C]; experiment: Inhibition of human C-terminal His8-tagged IDH1-R132C mutant expressed in Escherichia coli Rosetta cells assessed as change in melting temperature at 5 uM measured over 20 mins using SYPRO orange dye by DSF analysis
Sequence of Isocitrate dehydrogenase [NADP] cytoplasmic (Homo sapiens), O75874 [R132C] (O75874 whole entry R132C): as the sequence (O75874 whole entry R132H) above, with H132C counted along it
In short: (§3)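 Differential scanning fluorimetry of recombinant enzyme, giving melting temperature shift with compound present. Mean of 3 independent experiments, each with 7 replicates.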

[16] = Cytotoxicity against human THP1 cells assessed as decrease in intracellular ATP levels up to 10 uM measured after 72 hrs by CellTiter-Glo assay; format: toxicity, cell-based; settings: thp-1, 72 h
[17] = biological target: T1, Isocitrate dehydrogenase [NADP] cytoplasmic (Homo sapiens, UniProt O75874, R132H); experiment: (§4) Inhibition of IDH1-R132H mutant (unknown origin) expressed in human HA1EM cells assessed as suppression of R-2HG secretion measured after 72 hrs by LC-MS/MS analysis; format: cell-based
In short: (§5)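 HA1E-M cells (HEK-293 derivative) engineered to overexpress IDH1-R132H and release R-2HG into growth media. Compound treatment for 72 h, then R-2HG in conditioned media measured by LC-MS. Values normalized to DMSO-treated controls; EC50 from three independent experiments, each run in triplicate.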
Target sequence in this assay (O75874 whole entry R132H): as the sequence (O75874 whole entry R132H) above

[18] = tested on: Isocitrate dehydrogenase [NADP] cytoplasmic (Homo sapiens), O75874 [R132H]; experiment: as §4; format: cell-based; in short: as §5
[19] = biological target: T1, Isocitrate dehydrogenase [NADP] cytoplasmic; experiment: Inhibition of human C-terminal His8-tagged IDH1-R132H mutant expressed in Escherichia coli Rosetta assessed as inhibition of ketoreductase activity by measuring NADPH consumption preincubated for 60 mins followed by addition of alpha-KG as substrate measured after 50 mins in presence of NADPH and Mg2+ by resazurin based diaphorase-coupled fluorescence assay; in short: as §2
Target sequence in this assay (O75874 2-414 R132H limits assumed): as the sequence (O75874 2-414 R132C limits assumed) above, with C131H counted along it

[20] = Half life in mouse liver microsomes at 1 uM by LC-MS/MS analysis; format: ADME
[21] = Cytotoxicity against human HA1EM cells assessed as decrease in intracellular ATP levels up to 10 uM measured after 72 hrs by CellTiter-Glo assay; format: toxicity, cell-based; in short: as §1
[22] = biological target: Isocitrate dehydrogenase [NADP] cytoplasmic (Homo sapiens, UniProt O75874); experiment: Inhibition of wild type human C-terminal His8-tagged IDH1 expressed in Escherichia coli Rosetta cells assessed as reduction in isocitrate to alpha-KG conversion preincubated for 15 mins followed by substrate addition in presence of NADP+ by resazurin based diaphorase-coupled fluorescence assay
Sequence of Isocitrate dehydrogenase [NADP] cytoplasmic (Homo sapiens, UniProt O75874) (O75874 whole entry): as the sequence (O75874 whole entry R132H) above, with H132R counted along it
In short: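 Wild-type IDH1 activity read as NADPH production from NADP+ and isocitrate, through a diaphorase-coupled fluorescence reaction analogous to the primary screen.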

[23] = Octanol-phosphate buffer partition coefficient, log D of compound at pH 7.4 at 67 uM; format: physicochemical
[24] = Protein binding in mouse plasma at 5 uM measured after 5 hrs by rapid equilibrium dialysis method; format: ADME, cell-free; settings: read-out: PPB (converted)
[25] = Cytotoxicity against human THP1 cells assessed as decrease in intracellular ATP levels at >10 uM measured after 72 hrs by CellTiter-Glo assay; format: toxicity, cell-based; settings: thp-1, 72 h
[26] = tested on: Isocitrate dehydrogenase [NADP] cytoplasmic (Homo sapiens), O75874 [R132H]; experiment: Inhibition of human C-terminal His8-tagged IDH1-R132H mutant expressed in Escherichia coli Rosetta cells assessed as change in melting temperature at 5 uM measured over 20 mins using SYPRO orange dye by DSF analysis; in short: as §3

Structure (SMILES): C[C@@H]1CN([C@@H](C)CO)S(=O)(=O)c2ccc(C#Cc3cccc(F)c3)cc2O[C@H]1CN(C)C(=O)NC1CCCCC1
- Activity [1]: Toxic
- Activity [2]: Non-Toxic
- IC50 [3]: > 20000 nM
- half-life at 1 µM [4]: 42 s
- Activity [5]: Toxic
- inhibition [6]: Active
- solubility thermodynamic at 18 h, 100 µM [7]: 5 µM (≈ 2.86 µg/mL)
- IC50 [8]: 2500 nM
- inhibition [9]: Active
- fraction unbound at 5 h, 5 µM [10]: 0.005
- inhibition [11]: Active
- inhibition [12]: Active
- inhibition [13]: Active
- inhibition [14]: Active
- ΔTm [15]: 1.4 °C
- Activity [16]: Non-Toxic
- EC50 [17]: 300 nM
- inhibition [18]: Dose-dependent effect
- IC50 [19]: 50 to 57 nM
- half-life at 1 µM [20]: 42 s
- Activity [21]: Non-Toxic
- IC50 [22]: > 20000 nM
- logD at 67 µM [23]: 5.19
- fraction unbound at 5 h, 5 µM [24]: 0.037
- Activity [25]: Toxic
- ΔTm [26]: 3.7 °C
